Usually T/C stands for the result in the treated group divided by that in the control group, in per cent.

“And” between values parts separate entries of the source, which are not always exact repeats. Equal values may be shown once.

The test system of series [1] is P388. Description: Minimum effective dose (MED) against leukemia P388 in CDF1 mice. The series is classed as functional, cell-based. The settings on record: Mus musculus. The gist of the method:
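P388 model in CDF1 mice: 10^6 cells ip on day 0, ip dosing on days 1 and 5; 6 treated and 10 control mice per group. Median survival days give % T/C. MED is the lowest dose at which % T/C exceeded 120.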

Series [2] has as its system P388. Description: Antitumor activity against leukemia P388 in CDF1 mice. To be noted: Mus musculus. In kind it is functional, cell-based. Put shortly: (§1)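 CDF1 [(BALB/c × DBA/2)F1] mice given 10^6 P388 cells ip on day 0; treatment ip on days 1 and 5; insoluble complexes suspended in physiological saline with a few drops of Tween 80. Groups of 6 treated and 10 control mice. Median survival of treated (T) and control (C) groups calculated; activity expressed as % T/C.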

Series [3] can be described thus: Therapeutic index was determined against leukemia P388 cells in mice. In kind it is cell-based. The settings on record: mouse. The gist of the method:
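CDF1 mice implanted ip with 10^6 P388 cells on day 0 and dosed ip on days 1 and 5 (saline, or saline plus Tween 80 suspension if insoluble); 6 treated and 10 control mice. % T/C from median survival. TI is optimal dose divided by MED (lowest dose giving % T/C above 120), per the NCI platinum analogue protocol.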

Series [4] has as its system P388. Description: Toxic dose against leukemia P388 in CDF1 mice. In kind it is functional, cell-based. To be noted: Mus musculus. Put shortly:
as §1

The subject of series [5] is P388. Description: Optimal dose against leukemia P388 in CDF1 mice. The series is classed as functional, cell-based. To be noted: Mus musculus. Put shortly:
as §1

With “amcha (cis-d)-2-(aminomethyl)cyclohexylamine platinum (II) complex [listing 1 of 5 here]”, the MED in series [1] is less than 0.39 mg/kg. The T/C in series [2] was 160% [middle of 8 runs].
“amcha (cis-d)-2-(aminomethyl)cyclohexylamine platinum (II) complex [listing 2 of 5 here]”: the TI in series [3] turned out to be 16.
Same read-out and setting: the result for “amcha (trans-d)-2-(aminomethyl)cyclohexylamine platinum (II) complex [listing 1 of 5 here]” reads “>= 64”.
On the same count and under the same terms, in the case of “dach (trans-l)-1,2-cyclohexanediamine platinum (II) complex [listing 1 of 4 here]” it was “>= 16”; in that of “amcha (cis-l)-2-(aminomethyl)cyclohexylamine platinum (II) complex [listing 1 of 6 here]”, 8.
Turning to “dach (trans-l)1,2-cyclohexanediamine platinum (II) complex [listing 1 of 2 here]”, in series [3], the TI entry is “>= 4”.
Still for that read-out and setting: in the case of “dach (cis)-1,2-cyclohexanediamine platinum (II) complex [listing 1 of 4 here]” it was 4.
As for “dach (trans-l)-1,2-cyclohexanediamine platinum (II) complex [listing 2 of 4 here]”, the T/C in series [2] is 182% [middle of 10 runs].
In the case of “amcha (trans-l)-2-(aminomethyl)cyclohexylamine platinum (II) complex [listing 1 of 4 here]”, the TI entry in series [3] is “>= 16”.
“dach (trans-l)-1,2-cyclohexanediamine platinum (II) complex [listing 3 of 4 here]” gave a TI in series [3] of 8.
On the same count and under the same terms, the result for “dach (trans-d)-1,2-cyclohexanediamine platinum (II) complex [listing 1 of 5 here]” reads 16.
For “0-Hexyl-1,3-diamine-platinum 2,2-dichloride [listing 1 of 2 here]”, the Toxic dose in series [4] worked out at 12.5 mg/kg. Moreover, the MED in series [1] was 1.56 mg/kg. Further, in series [2], the T/C is 206% and 127%. This substance also gave an Optimal dose in series [5] of 6.25 mg/kg.
Regarding “amcha (trans-d)-2-(aminomethyl)cyclohexylamine platinum (II) complex [listing 2 of 5 here]”, the Toxic dose in series [4] was 100 mg kg-1 and > 100 mg kg-1 (2×) and > 200 mg kg-1. For the same substance, the MED in series [1] was less than 0.78 mg/kg. Further, in series [2], the T/C is 160% [middle of 8 runs].
Consider “amcha (cis-l)-2-(aminomethyl)cyclohexylamine platinum (II) complex [listing 2 of 6 here]”, for which the TI result in series [3] is listed as “>= 32”.
In series [3], CISPLATIN [listing 1 of 2 here] registered a TI of 4.
Still for that read-out and setting: the result for “amcha (trans-l)-2-(aminomethyl)cyclohexylamine platinum (II) complex [listing 2 of 4 here]” reads 16.
For “amcha (cis-d)-2-(aminomethyl)cyclohexylamine platinum (II) complex [listing 3 of 5 here]”, in series [3], the TI result is “>= 4”.
On the same count and under the same terms, in the case of “amcha (cis-l)-2-(aminomethyl)cyclohexylamine platinum (II) complex [listing 3 of 6 here]” it was greater than 8; in that of “amcha (trans-d)-2-(aminomethyl)cyclohexylamine platinum (II) complex [listing 3 of 5 here]”, 64.
Consider “dach (trans-d)-1,2-cyclohexanediamine platinum (II) complex [listing 2 of 5 here]”, for which the T/C in series [2] was 151% [middle of 12 runs].
For the substance “amcha (trans-d)-2-(aminomethyl)cyclohexylamine platinum (II) complex [listing 4 of 5 here]”, the TI entry in series [3] is given as “>= 16”.
With “0-Hexyl-1,3-diamine-platinum 2,2-dichloride [listing 2 of 2 here]”, the TI in series [3] is 4.
Same read-out and setting: the result for “dach (cis)-1,2-cyclohexanediamine platinum (II) complex [listing 2 of 4 here]” reads 16.
Turning to “amcha (cis-l)-2-(aminomethyl)cyclohexylamine platinum (II) complex [listing 4 of 6 here]”, in series [3], the TI stood at 32.
Consider “dach (trans-l)-1,2-cyclohexanediamine platinum (II) complex [listing 4 of 4 here]”, for which, in series [3], the TI turned out to be 4.
As for “amcha (trans-l)-2-(aminomethyl)cyclohexylamine platinum (II) complex [listing 3 of 4 here]”, the T/C in series [2] is 158% [middle of 10 runs]. Also, the Optimal dose in series [5] was 12.5 mg kg-1 (3×) and 25 mg kg-1 and > 25 mg kg-1.
Consider “amcha (trans-l)-2-(aminomethyl)cyclohexylamine platinum (II) complex [listing 4 of 4 here]”, for which the TI in series [3] was determined as 4.
The same measure, in the same setting: the result for “dach (trans-d)-1,2-cyclohexanediamine platinum (II) complex [listing 3 of 5 here]” reads 13; that for “amcha (cis-l)-2-(aminomethyl)cyclohexylamine platinum (II) complex [listing 5 of 6 here]”, greater than 16.
Regarding “amcha (cis-l)-2-(aminomethyl)cyclohexylamine platinum (II) complex [listing 6 of 6 here]”, the MED in series [1] was < 0.78 mg kg-1 (3×) and < 1.56 mg kg-1 and 0.78 mg kg-1. Moreover, in series [2], the T/C is 148% [middle of 11 runs].
As to “dach (trans-d)-1,2-cyclohexanediamine platinum (II) complex [listing 4 of 5 here]”, in series [3], the TI result is given as “>= 8”.
Still for that read-out and setting: in the case of “dach (trans-d)-1,2-cyclohexanediamine platinum (II) complex [listing 5 of 5 here]” it was 8.
In the case of CISPLATIN [listing 2 of 2 here], the Toxic dose in series [4] is 12.5 mg/kg. Besides, the MED in series [1] was 0.78 mg/kg. For the same substance, the T/C in series [2] was 230% (2×) and 134% (2×). The substance further registered an Optimal dose in series [5] of 3.12 mg/kg.
In the case of “amcha (cis-d)-2-(aminomethyl)cyclohexylamine platinum (II) complex [listing 4 of 5 here]”, in series [3], the TI entry was “>= 16”.
Still for that read-out and setting: in the case of “dach (cis)-1,2-cyclohexanediamine platinum (II) complex [listing 3 of 4 here]” it was “>= 8”.
As for “dach (cis)-1,2-cyclohexanediamine platinum (II) complex [listing 4 of 4 here]”, the T/C in series [2] is 144% [middle of 10 runs]. Moreover, the Optimal dose in series [5] was 25 mg kg-1 (4×) and 12.5 mg kg-1.
As for “dach (trans-l)1,2-cyclohexanediamine platinum (II) complex [listing 2 of 2 here]”, the Toxic dose in series [4] turned out to be 25 mg/kg. In series [1], the MED is less than 1.56 mg/kg. Moreover, in series [5], the Optimal dose is 6.25 mg/kg.
“amcha (trans-d)-2-(aminomethyl)cyclohexylamine platinum (II) complex [listing 5 of 5 here]”: the TI in series [3] stood at 16.
“amcha (cis-d)-2-(aminomethyl)cyclohexylamine platinum (II) complex [listing 5 of 5 here]” displayed a TI in series [3] of 32.
